From ChEMBL document CHEMBL1275308, “Synthesis, analgesic and anti-inflammatory evaluation of some novel quinazoline derivatives” (Eur J Med Chem, 2010)
The source made the active and inactive calls.

What was measured:
[1] = test system: Rattus norvegicus; test: Antiinflammatory activity in rat assessed as inhibition of formaldehyde-induced paw edema at 100 mg/kg, po qd for 4 days administered 1 hr before formaldehyde challenge measured 2 hrs post formaldehyde challenge relative to untreated control; format: functional
How it was run: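 Rats dosed orally at 100 mg/kg once daily for 4 d, with an indomethacin reference and a vehicle control. Right hind paw volume measured by plethysmometer before challenge. 0.2 mL of 10% w/v formaldehyde injected subplantar 1 h after drug. Paw volume measured 1 and 2 h after injection. Results given as % inhibition versus control; means, ANOVA with Dunnett's test.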

[2] = test system: Mus musculus; test: Analgesic activity against heat induced nociception in Swiss albino mouse assessed as increase in latency at 100 mg/kg, po measured 60 mins post compound dose by hot plate method relative to pretreatment level; format: functional
How it was run: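 Mice; test compounds and indomethacin, each at 100 mg/kg orally as a suspension in 1% carboxymethyl cellulose. Six groups of six animals, with a vehicle negative control. Reaction time recorded at 30 min, 1, 2 and 3 h after treatment, cut-off 10 s. Effect expressed as percentage of the pretreatment level. Values are means.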

[3] = test system: Mus musculus; test: Toxicity in mouse assessed as incidence of toxic symptoms at 1000 mg/kg, po measured 24 hrs post dose; format: organism-based; design: dose 1000 mg/kg, route oral; conditions: in vivo
[4] = test system: Mus musculus; test: Toxicity in mouse assessed as incidence of toxic symptoms at 750 mg/kg, po measured 24 hrs post dose; format: organism-based; design: dose 750 mg/kg, route oral; conditions: in vivo
[5] = test system: Mus musculus; test: Toxicity in mouse assessed as mortality at 750 mg/kg, po measured 24 hrs post dose; format: organism-based; design: dose 750 mg/kg, route oral; conditions: in vivo
[6] = test system: Mus musculus; test: Toxicity in mouse assessed as incidence of toxic symptoms at 500 mg/kg, po measured 24 hrs post dose; format: organism-based; design: dose 500 mg/kg, route oral; conditions: in vivo
[7] = test system: Mus musculus; test: Toxicity in mouse assessed as mortality at 500 mg/kg, po measured 24 hrs post dose; format: organism-based; design: dose 500 mg/kg, route oral; conditions: in vivo
[8] = test system: Mus musculus; test: Toxicity in mouse assessed as mortality at 1000 mg/kg, po measured 24 hrs post dose; format: organism-based; design: dose 1000 mg/kg, route oral; conditions: in vivo
[9] = test system: Mus musculus; test: Toxicity in mouse assessed as induction of urination at 500 to 1000 mg/kg, po measured within 24 hrs post dose; format: organism-based; design: dose 500-1000 mg/kg, route oral; conditions: in vivo
[10] = test system: Mus musculus; test: Toxicity in mouse assessed as induction of calmness at 500 to 1000 mg/kg, po measured within 24 hrs post dose; format: organism-based; design: dose 500-1000 mg/kg, route oral; conditions: in vivo
[11] = test system: Mus musculus; test: Toxicity in mouse assessed as induction of muscle relaxation at 500 to 1000 mg/kg, po measured within 24 hrs post dose; format: organism-based; design: dose 500-1000 mg/kg, route oral; conditions: in vivo
[12] = test system: Mus musculus; test: Toxicity in mouse assessed as induction of sedation at 500 to 1000 mg/kg, po measured within 24 hrs post dose; format: organism-based; design: dose 500-1000 mg/kg, route oral; conditions: in vivo

SMILES	inhibition in vivo at 100 mg/kg [1]	Activity [2]	Activity [3]	Activity [4]	Activity [5]	Activity [6]	Activity [7]	Activity [8]	Activity [9]	Activity [10]	Activity [11]	Activity [12]
COc1ccc2c(c1)c(CC(=O)O)c(C)n2C(=O)c1ccc(Cl)cc1 [INDOMETHACIN]	78.3%	97.5%	–	–	–	–	–	–	–	–	–	–
Clc1ccc(-c2nc(N3CCN(c4ccccc4)CC3)c3ccccc3n2)cc1	12.6%	inactive	–	–	–	–	–	–	–	–	–	–
Brc1ccc2nc(-c3ccccc3)nc(N3CCC(c4ccccc4)CC3)c2c1	57.6%	89.8%	Non-toxic	Non-toxic	Non-toxic	Non-toxic	Non-toxic	Non-toxic	–	–	–	–
CCOC(=O)C1CCN(c2nc(-c3ccccc3)nc3ccccc23)CC1	70.3%	98.5%	Non-toxic	Non-toxic	Non-toxic	Non-toxic	Non-toxic	Non-toxic	–	–	–	–
CC1CCN(c2nc(-c3ccc(Cl)cc3)nc3ccc(Br)cc23)CC1	55.1%	85.2%	–	–	–	–	–	–	–	–	–	–
CC1CCN(c2nc(-c3ccccc3)nc3ccccc23)CC1	69%	88%	–	–	–	–	–	–	–	–	–	–
O=c1[nH]nc(C2CCN(c3nc(-c4ccccc4)nc4ccccc34)CC2)s1	12.7%	81.5%	Non-toxic	Non-toxic	Non-toxic	Non-toxic	Non-toxic	Non-toxic	–	–	–	–
Clc1ccc(-c2nc(N3CCC(c4ccccc4)CC3)c3cc(Br)ccc3n2)cc1	50%	106.1%	Non-toxic	Non-toxic	Non-toxic	Non-toxic	Non-toxic	Non-toxic	Toxic	–	–	–
Clc1ccc(-c2nc(N3CCN(c4ccccc4)CC3)c3cc(I)ccc3n2)cc1	13.5%	inactive	–	–	–	–	–	–	–	–	–	–
CN1CCN(c2nc(-c3ccccc3)nc3ccccc23)CC1	45.2%	86.2%	–	–	–	–	–	–	–	–	–	–
c1ccc(-c2nc(N3CCC(c4ccccc4)CC3)c3ccccc3n2)cc1	85.3%	153.8%	Non-toxic	Non-toxic	Non-toxic	Non-toxic	Non-toxic	Non-toxic	–	–	–	–
c1ccc(-c2nc(N3CCN(c4ccccc4)CC3)c3ccccc3n2)cc1	77.4%	107.3%	Non-toxic	Non-toxic	Non-toxic	Non-toxic	Non-toxic	Non-toxic	Toxic	–	–	–
CC1CCN(c2nc(-c3ccccc3)nc3ccc(I)cc23)CC1	56.4%	85.7%	–	–	–	–	–	–	–	–	–	–
CN1CCN(c2nc(-c3ccc(Cl)cc3)nc3ccc(I)cc23)CC1	17%	inactive	–	–	–	–	–	–	–	–	–	–
Ic1ccc2nc(-c3ccccc3)nc(N3CCN(c4ccccc4)CC3)c2c1	39.2%	inactive	Non-toxic	Non-toxic	Non-toxic	Non-toxic	Non-toxic	Non-toxic	–	Toxic	Toxic	Toxic
CC1CCN(c2nc(-c3ccc(Cl)cc3)nc3ccc(I)cc23)CC1	45.8%	82.3%	–	–	–	–	–	–	–	–	–	–
CC1CCN(c2nc(-c3ccccc3)nc3ccc(Br)cc23)CC1	57.8%	inactive	–	–	–	–	–	–	–	–	–	–
Clc1ccc(-c2nc(N3CCN(c4ccccc4)CC3)c3cc(Br)ccc3n2)cc1	16.2%	inactive	Non-toxic	Non-toxic	Non-toxic	Non-toxic	Non-toxic	Non-toxic	–	Toxic	Toxic	Toxic
CC1CCN(c2nc(-c3ccc(Cl)cc3)nc3ccccc23)CC1	55.1%	inactive	–	–	–	–	–	–	–	–	–	–
CN1CCN(c2nc(-c3ccccc3)nc3ccc(Br)cc23)CC1	45%	inactive	–	–	–	–	–	–	–	–	–	–
CN1CCN(c2nc(-c3ccccc3)nc3ccc(I)cc23)CC1	39.6%	inactive	–	–	–	–	–	–	–	–	–	–
S=c1[nH]nc(C2CCN(c3nc(-c4ccccc4)nc4ccccc34)CC2)s1	71.3%	88%	Non-toxic	Non-toxic	Non-toxic	Non-toxic	Non-toxic	Non-toxic	–	–	–	–
Nc1nnc(C2CCN(c3nc(-c4ccccc4)nc4ccccc34)CC2)s1	73%	83.2%	Non-toxic	Non-toxic	Non-toxic	Non-toxic	Non-toxic	Non-toxic	–	Toxic	Toxic	Toxic
CN1CCN(c2nc(-c3ccc(Cl)cc3)nc3ccccc23)CC1	37%	inactive	–	–	–	–	–	–	–	–	–	–
Ic1ccc2nc(-c3ccccc3)nc(N3CCC(c4ccccc4)CC3)c2c1	82.5%	110.2%	Non-toxic	Non-toxic	Non-toxic	Non-toxic	Non-toxic	Non-toxic	Toxic	–	–	–
CN1CCN(c2nc(-c3ccc(Cl)cc3)nc3ccc(Br)cc23)CC1	20%	inactive	–	–	–	–	–	–	–	–	–	–
Clc1ccc(-c2nc(N3CCC(c4ccccc4)CC3)c3ccccc3n2)cc1	53.7%	87.3%	–	–	–	–	–	–	–	–	–	–
Clc1ccc(-c2nc(N3CCC(c4ccccc4)CC3)c3cc(I)ccc3n2)cc1	41.4%	inactive	–	–	–	–	–	–	–	–	–	–
Brc1ccc2nc(-c3ccccc3)nc(N3CCN(c4ccccc4)CC3)c2c1	40.7%	inactive	–	–	–	–	–	–	–	–	–	–
